Source: ChEMBL document CHEMBL4350961, “Discovery of Pyrrolo[3,2- d]pyrimidin-4-one Derivatives as a New Class of Potent and Cell-Active Inhibitors of P300/CBP-Associated Factor Bromodomain” (J Med Chem, 2019)
Activity calls are given as the source filed them. The rule behind the calls is not given here.

Legend:
MEF [1] = assay: Effect on Pkdrej gene expression in MEF cells at 2.5 uM measured after 48 hrs by RNA-sequencing analysis relative to control; format: functional, Mus musculus
Outline: (§1)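 Mouse embryonic fibroblasts treated 48 h; negative-control enantiomer at 2.5 µM, DMSO as blank. Total RNA extracted with TRIzol, checked by NanoDrop, then RNA-seq with n = 3 per set. Genes called changed at >1.5-fold with p < 0.05 against blank.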

MEF [2] = assay: Effect on Slco1a5 gene expression in MEF cells at 2.5 uM measured after 48 hrs by RNA-sequencing analysis relative to control; format: functional, Mus musculus; outline: as §1
[3] = biological target: ATPase family AAA domain-containing protein 2 (Homo sapiens) (UniProt Q6PL18); assay: Binding affinity to human N-terminal His-tagged ATAD2 assessed as change in melting temperature at 10 uM by SYPRO orange dye-based fluorescence assay
Outline: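 Thermal shift with His-tagged human bromodomain at 2 μM final in 10 mM HEPES pH 7.5, 500 mM NaCl. Compound at 10 μM final with 0.1% DMSO; SYPRO Orange at 1:1000. Equilibrated 3 min at 25 °C, then heated from 25 to 95 °C at 1 °C/min. Melting temperature shift taken from fluorescence; at least duplicate.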

MEF [4] = assay: Effect on Ooep gene expression in MEF cells at 2.5 uM measured after 48 hrs by RNA-sequencing analysis relative to control; format: functional, Mus musculus; outline: as §1
[5] = biological target: Cyclin-dependent kinase 13/Cyclin-K (Homo sapiens) (UniProt Q14004+O75909); assay: Inhibition of recombinant full length human CDK13/cyclinK at 10 uM using RSRSRSRSRSRSRSR as substrate measured after 120 mins in presence of [gamma33P]ATP by scintillation counting method; format: protein-complex assay
MEF [6] = assay: Effect on Gucy1a3 gene expression in MEF cells at 2.5 uM measured after 48 hrs by RNA-sequencing analysis relative to control; format: functional, Mus musculus; outline: as §1
MEF [7] = assay: Effect on Gabra3 gene expression in MEF cells at 2.5 uM measured after 48 hrs by RNA-sequencing analysis relative to control; format: functional, Mus musculus; outline: as §1
[8] = biological target: Histone acetyltransferase KAT2B (Homo sapiens, UniProt Q92831); assay: Inhibition of Halo-tagged histone H3.3 binding to N-terminal Nano luciferase-fused full-length PCAF (unknown origin) expressed in HEK293T cells co-expressing C-terminal Halo-tagged histone H3.3 measured after 18 hrs by 618 fluorescent ligand-based BRET assay; format: cell-based
Outline: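 HEK293T cells co-transfected with histone H3.3-HaloTag and PCAF-NanoLuc. After 20 h, cells replated at 2×10^5/ml in phenol red-free DMEM with 4% FBS, with or without 100 nM NanoBRET 618 ligand. Compound dilutions or DMSO added, then 18 h at 37 °C, 5% CO2. Nano-Glo substrate added; 610/460 nm ratio minus no-ligand blank, in mBU; n = 2 biological replicates.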

MEF [9] = assay: Effect on Slitrk6 gene expression in MEF cells at 2.5 uM measured after 48 hrs by RNA-sequencing analysis relative to control; format: functional, Mus musculus; outline: as §1
[10] = biological target: Tyrosine-protein kinase HCK (Homo sapiens) (UniProt P08631); assay: Inhibition of recombinant human activated HCK (230 to 497 residues) at 10 uM using GGMEDIYFEFMGGKKK as substrate measured after 40 mins in presence of [gamma33P]ATP by scintillation counting method
Sequence of Tyrosine-protein kinase HCK (Homo sapiens) (P08631 2-526 limits assumed): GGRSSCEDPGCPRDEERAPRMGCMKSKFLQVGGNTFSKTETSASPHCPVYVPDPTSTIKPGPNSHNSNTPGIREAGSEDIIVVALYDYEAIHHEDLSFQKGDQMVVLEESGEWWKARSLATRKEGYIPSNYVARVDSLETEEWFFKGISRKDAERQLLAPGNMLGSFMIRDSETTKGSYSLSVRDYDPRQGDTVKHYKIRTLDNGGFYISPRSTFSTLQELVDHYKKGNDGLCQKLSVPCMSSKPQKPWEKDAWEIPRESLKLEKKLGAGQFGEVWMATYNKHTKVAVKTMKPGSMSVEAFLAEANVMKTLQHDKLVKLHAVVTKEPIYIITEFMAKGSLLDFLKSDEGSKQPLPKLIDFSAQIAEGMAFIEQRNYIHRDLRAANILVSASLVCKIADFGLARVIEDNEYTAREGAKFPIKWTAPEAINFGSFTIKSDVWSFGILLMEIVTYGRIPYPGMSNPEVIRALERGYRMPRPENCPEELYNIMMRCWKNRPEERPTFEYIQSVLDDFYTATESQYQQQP

MEF [11] = assay: Effect on Klk9 gene expression in MEF cells at 2.5 uM measured after 48 hrs by RNA-sequencing analysis relative to control; format: functional, Mus musculus; outline: as §1
[12] = biological target: Histone acetyltransferase KAT2A (Homo sapiens, UniProt Q92830); assay: Binding affinity to human N-terminal His-tagged GCN5 by isothermal titration calorimetry
[13] = biological target: Tyrosine-protein kinase Lck (Homo sapiens) (UniProt P06239); assay: Inhibition of recombinant full-length human Lck at 10 uM using KVEKIGEGTYGVV as substrate measured after 40 mins in presence of [gamma33P]ATP by scintillation counting method
Sequence of Tyrosine-protein kinase Lck (Homo sapiens) (P06239 2-509 limits assumed): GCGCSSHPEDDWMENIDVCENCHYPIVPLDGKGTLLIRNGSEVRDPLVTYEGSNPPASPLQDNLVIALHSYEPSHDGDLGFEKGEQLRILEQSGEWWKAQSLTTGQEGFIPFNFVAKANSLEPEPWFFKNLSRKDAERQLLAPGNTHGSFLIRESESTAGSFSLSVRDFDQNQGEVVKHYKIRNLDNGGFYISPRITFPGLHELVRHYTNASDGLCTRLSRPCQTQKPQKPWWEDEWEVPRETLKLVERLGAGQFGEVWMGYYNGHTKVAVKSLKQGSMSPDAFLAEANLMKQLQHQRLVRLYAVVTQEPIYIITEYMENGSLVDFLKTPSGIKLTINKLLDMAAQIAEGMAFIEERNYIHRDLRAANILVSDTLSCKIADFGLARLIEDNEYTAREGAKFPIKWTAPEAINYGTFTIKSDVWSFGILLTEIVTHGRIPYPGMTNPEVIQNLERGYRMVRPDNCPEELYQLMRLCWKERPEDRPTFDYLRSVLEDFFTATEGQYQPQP

MEF [14] = assay: Effect on Zfyve28 gene expression in MEF cells at 2.5 uM measured after 48 hrs by RNA-sequencing analysis relative to control; format: functional, Mus musculus
Outline: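 MEF cells treated for 48 h with test compound, with (S,S) enantiomer at 2.5 µM as negative control and DMSO as blank; total RNA (TRIzol, n = 3 per set) analysed by RNA-seq; genes counted as changed at >1.5-fold, p < 0.05, relative to blank control.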

[15] = biological target: ATPase family AAA domain-containing protein 2B (Homo sapiens) (UniProt Q9ULI0); assay: Binding affinity to human partial length ATAD2B (Q955 to R1082 residues) expressed in bacterial expression system at 1 uM by BROMOscan assay
Sequence of ATPase family AAA domain-containing protein 2B (Homo sapiens) (Q9ULI0 whole entry, the tested form may be a part): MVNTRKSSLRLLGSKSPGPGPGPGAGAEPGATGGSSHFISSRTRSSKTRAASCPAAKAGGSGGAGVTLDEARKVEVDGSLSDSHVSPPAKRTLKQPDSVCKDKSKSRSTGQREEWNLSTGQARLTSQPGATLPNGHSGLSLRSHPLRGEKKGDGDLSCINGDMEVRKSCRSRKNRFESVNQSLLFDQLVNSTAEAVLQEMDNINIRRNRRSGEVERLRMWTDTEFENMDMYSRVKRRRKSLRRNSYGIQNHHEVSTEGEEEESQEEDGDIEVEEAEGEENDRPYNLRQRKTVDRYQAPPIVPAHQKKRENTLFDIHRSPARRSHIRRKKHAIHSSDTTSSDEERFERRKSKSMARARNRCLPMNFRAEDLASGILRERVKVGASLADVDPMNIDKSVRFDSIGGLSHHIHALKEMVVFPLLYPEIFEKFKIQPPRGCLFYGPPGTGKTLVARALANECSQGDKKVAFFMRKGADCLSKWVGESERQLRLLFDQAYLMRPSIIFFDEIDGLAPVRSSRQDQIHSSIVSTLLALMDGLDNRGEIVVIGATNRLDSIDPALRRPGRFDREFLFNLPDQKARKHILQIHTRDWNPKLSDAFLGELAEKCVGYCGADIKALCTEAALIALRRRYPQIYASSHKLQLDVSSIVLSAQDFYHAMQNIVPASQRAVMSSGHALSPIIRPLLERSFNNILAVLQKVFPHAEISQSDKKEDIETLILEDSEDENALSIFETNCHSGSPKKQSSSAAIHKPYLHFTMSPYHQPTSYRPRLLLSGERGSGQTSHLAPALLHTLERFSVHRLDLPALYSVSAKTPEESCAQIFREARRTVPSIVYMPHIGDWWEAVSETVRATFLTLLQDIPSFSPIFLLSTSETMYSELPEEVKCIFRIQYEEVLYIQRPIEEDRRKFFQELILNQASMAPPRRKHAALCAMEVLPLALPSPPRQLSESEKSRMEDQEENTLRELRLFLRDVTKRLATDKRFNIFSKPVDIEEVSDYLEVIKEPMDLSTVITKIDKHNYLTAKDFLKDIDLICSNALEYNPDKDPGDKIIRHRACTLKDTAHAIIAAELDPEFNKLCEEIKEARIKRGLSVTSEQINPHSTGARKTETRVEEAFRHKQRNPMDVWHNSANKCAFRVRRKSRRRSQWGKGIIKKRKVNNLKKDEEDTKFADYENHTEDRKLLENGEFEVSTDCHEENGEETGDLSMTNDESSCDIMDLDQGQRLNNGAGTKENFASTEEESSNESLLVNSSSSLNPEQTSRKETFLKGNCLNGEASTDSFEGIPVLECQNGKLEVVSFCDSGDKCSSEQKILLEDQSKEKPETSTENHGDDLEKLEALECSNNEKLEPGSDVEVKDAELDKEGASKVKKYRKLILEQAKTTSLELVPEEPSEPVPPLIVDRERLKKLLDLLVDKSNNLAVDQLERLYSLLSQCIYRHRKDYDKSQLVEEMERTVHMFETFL
Outline: (§2)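 BROMOscan bromodomain cross-screen run by an outside service, compound at 1 µM against 32 recombinant bromodomains. Binding given as percent of control.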

MEF [16] = assay: Effect on Icos gene expression in MEF cells at 2.5 uM measured after 48 hrs by RNA-sequencing analysis relative to control; format: functional, Mus musculus; outline: as §1
[17] = biological target: Activin receptor type-2A (Homo sapiens) (UniProt P27037); assay: Inhibition of recombinant human ACTR2 (162 to end residues) at 10 uM using casein as substrate measured after 120 mins in presence of [gamma33P]ATP by scintillation counting method
MEF [18] = assay: Effect on Gm36718 gene expression in MEF cells at 2.5 uM measured after 48 hrs by RNA-sequencing analysis relative to control; format: functional, Mus musculus; outline: as §1
[19] = biological target: Mast/stem cell growth factor receptor Kit (Homo sapiens) (UniProt P10721); assay: Inhibition of recombinant human c-Kit (544 to end residues) at 10 uM using poly(Glu, Tyr) 4:1 as substrate measured after 40 mins in presence of [gamma33P]ATP by scintillation counting method
MEF [20] = assay: Effect on Hkdc1 gene expression in MEF cells at 2.5 uM measured after 48 hrs by RNA-sequencing analysis relative to control; format: functional, Mus musculus; outline: as §1
[21] = biological target: SRSF protein kinase 2 (Homo sapiens) (UniProt P78362); assay: Inhibition of human SRPK2 (46 to end residues) using RSRSRSRSRSRSRSR as substrate measured after 40 mins in presence of [gamma33P]ATP by scintillation counting method
Sequence of SRSF protein kinase 2 (Homo sapiens) (P78362 whole entry, looked up): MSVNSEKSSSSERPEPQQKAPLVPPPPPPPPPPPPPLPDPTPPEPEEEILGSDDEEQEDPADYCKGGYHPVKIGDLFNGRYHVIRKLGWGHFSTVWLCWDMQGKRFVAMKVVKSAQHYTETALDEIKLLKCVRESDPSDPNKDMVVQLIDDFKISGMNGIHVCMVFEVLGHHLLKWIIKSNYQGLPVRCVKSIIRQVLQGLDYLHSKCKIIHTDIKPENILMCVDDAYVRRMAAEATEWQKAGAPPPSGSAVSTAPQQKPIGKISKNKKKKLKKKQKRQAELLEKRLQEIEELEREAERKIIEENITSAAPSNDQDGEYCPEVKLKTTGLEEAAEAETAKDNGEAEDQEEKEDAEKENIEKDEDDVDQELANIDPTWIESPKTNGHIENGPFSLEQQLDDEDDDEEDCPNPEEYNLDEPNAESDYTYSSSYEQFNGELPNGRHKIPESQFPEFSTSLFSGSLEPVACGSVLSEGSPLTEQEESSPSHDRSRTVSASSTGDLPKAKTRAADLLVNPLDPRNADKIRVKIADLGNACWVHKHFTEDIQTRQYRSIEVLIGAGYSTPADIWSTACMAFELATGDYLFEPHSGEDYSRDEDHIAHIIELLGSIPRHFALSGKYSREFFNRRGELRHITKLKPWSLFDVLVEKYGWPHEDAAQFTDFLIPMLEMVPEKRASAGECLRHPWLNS
Outline: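 Kinase panel of 422 kinases screened by Eurofins KinaseProfiler at a single test-compound concentration of 10 µM.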

MEF [22] = assay: Effect on Nuggc gene expression in MEF cells at 2.5 uM measured after 48 hrs by RNA-sequencing analysis relative to control; format: functional, Mus musculus; outline: as §1
MEF [23] = assay: Effect on Dlx4 gene expression in MEF cells at 2.5 uM measured after 48 hrs by RNA-sequencing analysis relative to control; format: functional, Mus musculus; outline: as §1
Mus musculus = species on record: Mus musculus; assay: Inhibition of recombinant full-length mouse PI3K p110beta/p85beta R123L mutant at 10 uM using phosphatidylinositol-4, 5-bisphosphate as substrate measured after 40 mins by HTRF assay
[24] = biological target: SWI/SNF-related matrix-associated actin-dependent regulator of chromatin subfamily A member 2 (Homo sapiens) (UniProt P51531); assay: Binding affinity to human partial length SMARCA2 (S1377 to Q1486 residues) expressed in bacterial expression system at 1 uM by BROMOscan assay; outline: as §2
Sequence of SWI/SNF-related matrix-associated actin-dependent regulator of chromatin subfamily A member 2 (Homo sapiens) (P51531 whole entry, the tested form may be a part): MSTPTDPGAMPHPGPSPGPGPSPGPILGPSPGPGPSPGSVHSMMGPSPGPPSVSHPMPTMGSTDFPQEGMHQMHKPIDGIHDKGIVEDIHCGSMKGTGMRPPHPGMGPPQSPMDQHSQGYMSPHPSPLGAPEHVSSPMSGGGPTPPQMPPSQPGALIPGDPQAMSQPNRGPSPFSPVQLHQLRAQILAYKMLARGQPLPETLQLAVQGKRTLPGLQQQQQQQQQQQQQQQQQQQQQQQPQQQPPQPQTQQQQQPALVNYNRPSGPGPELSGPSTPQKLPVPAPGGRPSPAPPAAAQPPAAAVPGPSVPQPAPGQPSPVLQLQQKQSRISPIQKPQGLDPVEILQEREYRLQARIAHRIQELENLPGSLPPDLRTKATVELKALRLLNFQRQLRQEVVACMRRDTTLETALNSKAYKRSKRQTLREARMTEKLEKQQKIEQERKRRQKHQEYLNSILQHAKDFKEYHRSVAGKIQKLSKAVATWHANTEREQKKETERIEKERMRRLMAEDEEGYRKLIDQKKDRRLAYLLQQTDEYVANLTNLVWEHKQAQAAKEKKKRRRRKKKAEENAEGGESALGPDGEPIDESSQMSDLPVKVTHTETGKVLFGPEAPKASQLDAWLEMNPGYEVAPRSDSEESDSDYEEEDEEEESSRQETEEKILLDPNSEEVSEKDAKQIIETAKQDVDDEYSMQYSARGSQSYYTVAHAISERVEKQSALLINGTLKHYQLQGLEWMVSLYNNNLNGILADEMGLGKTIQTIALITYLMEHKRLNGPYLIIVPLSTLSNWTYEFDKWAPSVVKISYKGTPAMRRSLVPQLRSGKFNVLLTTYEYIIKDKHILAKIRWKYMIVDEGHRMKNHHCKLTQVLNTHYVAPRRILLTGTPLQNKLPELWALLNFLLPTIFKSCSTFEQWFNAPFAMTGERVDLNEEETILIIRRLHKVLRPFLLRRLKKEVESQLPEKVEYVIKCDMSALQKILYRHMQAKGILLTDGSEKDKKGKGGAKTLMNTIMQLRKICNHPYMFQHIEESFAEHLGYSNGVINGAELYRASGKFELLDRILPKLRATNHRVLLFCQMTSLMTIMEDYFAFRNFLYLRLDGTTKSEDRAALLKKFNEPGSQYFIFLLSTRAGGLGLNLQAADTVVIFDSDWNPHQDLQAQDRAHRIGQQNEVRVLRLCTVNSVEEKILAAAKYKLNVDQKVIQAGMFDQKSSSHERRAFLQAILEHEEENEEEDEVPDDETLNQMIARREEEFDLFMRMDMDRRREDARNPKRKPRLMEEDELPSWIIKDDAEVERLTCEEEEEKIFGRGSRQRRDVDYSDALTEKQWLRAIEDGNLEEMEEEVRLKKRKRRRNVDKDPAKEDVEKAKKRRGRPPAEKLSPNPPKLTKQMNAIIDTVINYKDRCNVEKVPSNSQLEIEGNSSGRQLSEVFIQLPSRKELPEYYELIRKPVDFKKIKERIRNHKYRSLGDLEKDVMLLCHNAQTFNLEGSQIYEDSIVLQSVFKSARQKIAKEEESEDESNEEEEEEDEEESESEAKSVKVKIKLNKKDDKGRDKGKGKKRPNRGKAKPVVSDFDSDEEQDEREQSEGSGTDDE

SMILES | fold change (FC) (MEF [1]) | fold change (FC) (MEF [2]) | fold change (FC) (MEF [4]) | fold change (FC) (MEF [6]) | fold change (FC) (MEF [7]) | inhibition [8] | fold change (FC) (MEF [9]) | fold change (FC) (MEF [11]) | fold change (FC) (MEF [14]) | fold change (FC) (MEF [16]) | fold change (FC) (MEF [18]) | fold change (FC) (MEF [20]) | fold change (FC) (MEF [22]) | fold change (FC) (MEF [23]) | also measured
CN1C[C@H](Nc2nc3cc[nH]c3c(=O)n2C)C[C@H](c2ccc3c(c2)OCCO3)C1 | >1.5 | >1.5 | >1.5 | >1.5 | >1.5 | Dose-dependent effect | >1.5 | >1.5 | >1.5 | >1.5 | >1.5 | >1.5 | >1.5 | >1.5 | ΔTm [3]: 0.3 °C; inhibition [5]: inactive; IC50 [8]: 118 nM; inhibition [10]: inactive; Kd [12]: 105 nM; inhibition [13]: inactive; Activity [15]: inactive; inhibition [17]: inactive; inhibition [19]: inactive; inhibition [21]: inactive; inhibition (Mus musculus): inactive; Activity [24]: inactive
CN1C[C@@H](Nc2nc3cc[nH]c3c(=O)n2C)C[C@@H](c2ccc3c(c2)OCCO3)C1 | >1.5 | >1.5 | >1.5 | >1.5 | >1.5 | inactive | >1.5 | >1.5 | >1.5 | >1.5 | >1.5 | >1.5 | >1.5 | >1.5 | 
